ChEMBL document CHEMBL1155568, “Biological characterization of fusapyrone and deoxyfusapyrone, two bioactive secondary metabolites of Fusarium semitectum” (J Nat Prod, 2000)
Calls of active or inactive are those of the source. The rule behind the calls is not given here.

What was measured:
Ascochyta rabiei [1] = test: Antifungal activity against Ascochyta rabiei ITEM 466 at 5 ug/disk by paper disk method; assay type: functional, organism-based
In short: (§1)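 Agar diffusion: a 0.7% water-agar overlay carrying 10^4 conidia/mL (or yeast cells) is poured on PDA. 6-mm cellulose disks loaded with methanolic compound at 5 or 15 µg/disk are air-dried and applied, with nystatin as comparator. Plates incubated 24-72 h at 25 °C; inhibition halo diameter read from three disks. Agar under each disk is subcultured on PDA to score fungicidal/fungistatic effect. Experiment run twice and averaged.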

Candida albicans [2] = test: Antifungal activity against Candida albicans at 50 ug/disk by paper disk method; assay type: functional, organism-based
[3] = (§2) Toxicity against Artemia salina larvae; assay type: organism-based; details: in vivo
In short: (§3)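 Quadruplicate wells; mortality counted after 24 and 36 h at 27 °C. LC50 from probit analysis of dose-mortality data from six independent experiments.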

Alternaria alternata [4] = test: Antifungal activity against Alternaria alternata ITEM 511 at 15 ug/disk by paper disk method; assay type: functional; details: read-out: IZ; in short: as §1
Alternaria alternata [5] = test: Antifungal activity against Alternaria alternata ITEM 526 at 15 ug/disk by paper disk method; assay type: functional; details: read-out: IZ; in short: as §1
Alternaria citri = test: Antifungal activity against Alternaria citri ITEM 466 at 15 ug/disk by paper disk method; assay type: functional; details: read-out: IZ
In short: (§4)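 Agar overlay diffusion: 0.7% water-agar with 10^4 conidia/mL of test fungus poured over PDA; 6-mm cellulose disks impregnated with methanolic compound solution, air-dried. Incubated 25 °C for 24-72 h by fungus; growth-inhibition halo diameter from three replicate disks. Agar under disks then subcultured on PDA to score fungicidal/fungistatic classes. Repeated twice, averaged.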

Ascochyta rabiei [6] = test: Antifungal activity against Ascochyta rabiei ITEM 1067 at 15 ug/disk by paper disk method; assay type: functional; details: read-out: IZ; in short: as §1
Aspergillus flavus [7] = test: Antifungal activity against Aspergillus flavus ITEM 9 at 15 ug/disk by paper disk method; assay type: functional; details: read-out: IZ; in short: as §1
[8] = tested on: Colletotrichum gloeosporioides; test: Antifungal activity against Colletotrichum gloeosporioides ITEM 1729 at 15 ug/disk by paper disk method; assay type: functional; details: read-out: IZ; in short: as §1
Fusarium graminearum = test: Antifungal activity against Fusarium graminearum ITEM 2 at 15 ug/disk by paper disk method; assay type: functional; details: read-out: IZ; in short: as §4
Fusarium verticillioides = test: Antifungal activity against Fusarium moniliforme ITEM 1497 at 15 ug/disk by paper disk method; assay type: functional; details: read-out: IZ; in short: as §1
Fusarium oxysporum = test: Antifungal activity against Fusarium oxysporum ITEM 1462 at 15 ug/disk by paper disk method; assay type: functional; details: read-out: IZ; in short: as §1
Penicillium verrucosum [9] = test: Antifungal activity against Penicillium verrucosum ITEM 439 at 15 ug/disk by paper disk method; assay type: functional; details: read-out: IZ
In short: (§5)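 Agar overlay disk diffusion on plant-derived filamentous fungi and yeasts: 0.7% water-agar seeded with 10^4 conidia/mL or a yeast cell suspension, poured over PDA. 6-mm cellulose disks were loaded from methanolic solutions and air-dried, with nystatin as comparator. Plates ran 24-72 h at 25 °C; inhibition halo was measured over three disks. Agar beneath disks was subcultured on PDA to separate fungicidal from fungistatic, scored in four classes; run twice, averaged.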

Plenodomus tracheiphilus = test: Antifungal activity against Phoma tracheiphilla ITEM 1605 at 15 ug/disk by paper disk method; assay type: functional; details: read-out: IZ; in short: as §5
[10] = tested on: Meyerozyma guilliermondii; test: Antifungal activity against Candida guilliermondii ITEM 1638 at 15 ug/disk by paper disk method; assay type: functional; details: read-out: IZ; in short: as §1
Kluyveromyces lactis = test: Antifungal activity against Kluyveromyces lactis ITEM 1656 at 15 ug/disk by paper disk method; assay type: functional; details: read-out: IZ; in short: as §5
Saccharomyces cerevisiae = test: Antifungal activity against Saccharomyces cerevisiae ITEM 1633 at 15 ug/disk by paper disk method; assay type: functional; details: read-out: IZ; in short: as §5
Candida albicans [11] = test: Antifungal activity against Candida albicans 2 after 24 hrs by broth micromethod assay; assay type: functional
In short: (§6)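 Broth microdilution in YNB with 0.5% glucose, phosphate buffer pH 7, using ten 2-fold dilutions (50-0.097 µg/mL). Inoculum from 24-48 h Sabouraud agar cultures, final 5 × 10^2 cells for C. albicans and C. kefyr, 5 × 10^3 cells/conidia for C. glabrata, Cryptococcus neoformans and Aspergillus. Incubated at 35 °C up to 72 h, read every 24 h. MIC is the complete absence of growth versus medium controls.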

Nakaseomyces glabratus [12] = test: Antifungal activity against Candida glabrata 12 after 24 hrs by broth micromethod assay; assay type: functional; in short: as §6
Cryptococcus neoformans [13] = test: Antifungal activity against Cryptococcus neoformans 13 after 48 hrs by broth micromethod assay; assay type: functional; in short: as §6
Cryptococcus neoformans [14] = test: Antifungal activity against Cryptococcus neoformans 14 after 24 hrs by broth micromethod assay; assay type: functional; in short: as §6
Aspergillus fumigatus = test: Antifungal activity against Aspergillus fumigatus 1 after 48 hrs by broth micromethod assay; assay type: functional; in short: as §6
Aspergillus niger [15] = test: Antifungal activity against Aspergillus niger 2 after 24 hrs by broth micromethod assay; assay type: functional; in short: as §6
Aspergillus niger [16] = test: Antifungal activity against Aspergillus niger 2 after 72 hrs by broth micromethod assay; assay type: functional; in short: as §6
Aspergillus flavus [17] = test: Antifungal activity against Aspergillus flavus 3 after 48 hrs by broth micromethod assay; assay type: functional; in short: as §6
Cicer arietinum [18] = test: Phytotoxicity in chickpea leaf assessed as necrosis in the leaf at 10^-3 M by leaf puncture assay; assay type: organism-based; details: in vivo, 1000 µM
In short: (§7)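 Tomato and chickpea leaves were punctured and treated with toxin dissolved in MeOH and diluted with water (final 4% MeOH), tested from 10^-2 to 10^-7 M. Chlorosis and necrosis were recorded visually as spot symptoms.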

Cicer arietinum [19] = test: Phytotoxicity in chickpea leaf assessed as chlorosis in the leaf at 10^-3 M by leaf puncture assay; assay type: organism-based; details: in vivo, 1000 µM; in short: as §7
Solanum lycopersicum [20] = test: Phytotoxicity against tomato assessed as seedling germination; assay type: organism-based; details: in vivo
In short: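 Tomato seeds were surface-sterilized in 4% NaClO for 10 min and pregerminated 3 days in the dark. They were then placed 10 per dish on filter paper wetted with 2 mL of compound in 1% MeOH (10^-4 or 10^-5 M) and held 4 days at 25 °C under a 12-h photoperiod. Shoot and rootlet lengths were measured against control; done in triplicate, repeated once.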

Kluyveromyces marxianus [21] = test: Antifungal activity against Candida kefyr at 50 ug/disk by paper disk method; assay type: functional, organism-based
Artemia salina = test: as §2; assay type: organism-based; details: in vivo; in short: as §3
Kluyveromyces marxianus [22] = test: Antifungal activity against Candida kefyr Y0601 after 48 hrs by broth micromethod assay; assay type: functional; in short: as §6
Kluyveromyces marxianus [23] = test: Antifungal activity against Candida kefyr Y0601 after 72 hrs by broth micromethod assay; assay type: functional; in short: as §6
Nakaseomyces glabratus [24] = test: Antifungal activity against Candida glabrata 12 after 48 hrs by broth micromethod assay; assay type: functional; in short: as §6
Solanum lycopersicum [25] = test: Phytotoxicity in tomato leaf assessed as necrosis in the leaf at 10^-2 M by leaf puncture assay; assay type: organism-based; details: in vivo; in short: as §7
Solanum lycopersicum [26] = test: Phytotoxicity in tomato leaf assessed as necrosis in the leaf at 10^-3 M by leaf puncture assay; assay type: organism-based; details: in vivo, 1000 µM; in short: as §7
Penicillium verrucosum [27] = test: Antifungal activity against Penicillium verrucosum ITEM 439 at 5 ug/disk by paper disk method; assay type: functional, organism-based; in short: as §5
Botrytis cinerea = test: Antifungal activity against Botrytis cinerea ITEM 966 at 5 ug/disk by paper disk method; assay type: functional, organism-based; in short: as §1

| Compound | Activity (Ascochyta rabiei [1]) | Activity (Candida albicans [2]) | zone of inhibition at 15 µg/disc (Alternaria alternata [4]) [mm] | zone of inhibition at 15 µg/disc (Alternaria alternata [5]) [mm] | zone of inhibition at 15 µg/disc (Alternaria citri) [mm] | zone of inhibition at 15 µg/disc (Ascochyta rabiei [6]) [mm] | zone of inhibition at 15 µg/disc (Aspergillus flavus [7]) [mm] | zone of inhibition at 15 µg/disc [8] [mm] | zone of inhibition at 15 µg/disc (Fusarium graminearum) [mm] | zone of inhibition at 15 µg/disc (Fusarium verticillioides) [mm] | zone of inhibition at 15 µg/disc (Fusarium oxysporum) [mm] | zone of inhibition at 15 µg/disc (Penicillium verrucosum [9]) [mm] | zone of inhibition at 15 µg/disc (Plenodomus tracheiphilus) [mm] | zone of inhibition at 15 µg/disc [10] [mm] | zone of inhibition at 15 µg/disc (Kluyveromyces lactis) [mm] | zone of inhibition at 15 µg/disc (Saccharomyces cerevisiae) [mm] | Activity (Candida albicans [11]) [µg/mL] | Activity (Nakaseomyces glabratus [12]) [µg/mL] | Activity (Cryptococcus neoformans [13]) [µg/mL] | Activity (Cryptococcus neoformans [14]) [µg/mL] | further results |
| --- | --- | --- | --- | --- | --- | --- | --- | --- | --- | --- | --- | --- | --- | --- | --- | --- | --- | --- | --- | --- | --- |
| CCCCCCC(C)C/C(C)=C\C(C)/C=C(C)/C=C/C(O)C(C)(C)c1cc(O)c([C@@H]2O[C@@H](CO)C[C@@H](O)[C@@H]2O)c(=O)o1 (some centres undefined) [DEXOYFUSAPYRONE] | Active | inactive | 11 | 11.7 | 9.2 | 12 | 12.4 | 13.8 | 10.8 | 0 | 0 | 11 | 16.3 | 0 | 0 | 0 | >50 | >50 | 6.25 | 3.12 | LC50 [3]: 37.1 µM; Activity (Aspergillus fumigatus): 3.12 µg/mL; Activity (Aspergillus niger [15]): 1.56 µg/mL; Activity (Aspergillus niger [16]): 1.56 µg/mL; Activity (Aspergillus flavus [17]): 1.56 µg/mL; Activity (Cicer arietinum [18]): Active; Activity (Cicer arietinum [19]): Active; Activity (Solanum lycopersicum [20]): Not Active |
| CCCCCCC(C)C/C(C)=C\C(/C=C(C)/C=C/C(O)C(C)(C)c1cc(O)c([C@@H]2O[C@@H](CO)C[C@@H](O)[C@@H]2O)c(=O)o1)CO (some centres undefined) [FUSAPYRONE] | Active | inactive | 18 | 20.3 | 18 | 35.8 | 27.3 | 31.8 | 26.5 | 20.1 | 28.3 | 29.7 | 40 | 0 | 0 | 0 | >50 | >50 | 6.25 | 3.12 | Activity (Kluyveromyces marxianus [21]): Active; Activity (Artemia salina): Not Active; Activity (Kluyveromyces marxianus [22]): 1.56 µg/mL; Activity (Kluyveromyces marxianus [23]): 3.12 µg/mL; Activity (Nakaseomyces glabratus [24]): >50 µg/mL; Activity (Aspergillus fumigatus): 1.56 µg/mL; Activity (Aspergillus niger [15]): 1.56 µg/mL; Activity (Aspergillus niger [16]): 1.56 µg/mL; Activity (Aspergillus flavus [17]): 1.56 µg/mL; Activity (Solanum lycopersicum [25]): Active; Activity (Solanum lycopersicum [26]): Active; Activity (Cicer arietinum [18]): Active; Activity (Cicer arietinum [19]): Active; Activity (Solanum lycopersicum [20]): Not Active; Activity (Penicillium verrucosum [27]): inactive; Activity (Botrytis cinerea): inactive |
